Measurements as given in ChEMBL document CHEMBL3774372, “Design, physico-chemical properties and biological evaluation of some new N-[(phenoxy)alkyl]- and N-{2-[2-(phenoxy)ethoxy]ethyl}aminoalkanols as anticonvulsant agents” (Bioorg Med Chem, 2016).
The source made the active and inactive calls. The calls are words filed in the database; no cut-off is given here.

How the values were obtained:
[1] = test system: Rattus norvegicus; experiment: Anticonvulsant activity in rat assessed as protection against maximal electric shock-induced seizures at 30 mg/kg, po measured after 0.5 hrs; assay type: functional, organism-based
Procedure, shortened: (§1)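 Rats dosed ip or orally as 0.5% methylcellulose suspension; maximal electroshock at listed time. Protection = abolition of hindlimb tonic extension; 4 rats per group, scored protected/tested.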

[2] = test system: Mus musculus; experiment: Anticonvulsant activity in mouse assessed as protection against 6 Hz psychomotor seizure at 40 mg/kg, ip after 0.5 hrs; assay type: functional, organism-based
Procedure, shortened: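 Suspension in 0.5% methylcellulose given ip to mice; corneal stimulation with 0.2 ms monopolar rectangular pulses at 6 Hz for 3 s from a constant current device, mice restrained then released to observation cage. Protected if normal exploratory behaviour resumed within 10 s of stimulation. Scored as protected/tested, 4 mice per group.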

[3] = test system: Mus musculus; experiment: Anticonvulsant activity in mouse assessed as protection against maximal electric shock-induced seizures at 10 mg/kg, ip measured after 0.5 hrs; assay type: functional, organism-based
Procedure, shortened: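 Mice dosed ip with suspension in 0.5% methylcellulose; maximal electroshock applied at the listed time after dosing. Protection = abolition of hindlimb tonic extension component of seizure; reported as animals protected/animals tested.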

[4] = test system: Rattus norvegicus; experiment: Anticonvulsant activity in rat assessed as protection against maximal electric shock-induced seizures at 30 mg/kg, ip measured after 0.5 hrs; assay type: functional, organism-based; procedure, shortened: as §1
[5] = test system: Rattus norvegicus; experiment: Anticonvulsant activity in rat assessed as protection against maximal electric shock-induced seizures at 30 mg/kg, ip measured after 4 hrs; assay type: functional, organism-based; procedure, shortened: as §1
[6] = test system: Rattus norvegicus; experiment: Anticonvulsant activity in rat assessed as protection against maximal electric shock-induced seizures at 30 mg/kg, po measured after […]; assay type: functional, organism-based
[7] = target: Small conductance calcium-activated potassium channel (Rattus norvegicus) (UniProt P70604+P70606+P70605); experiment: Displacement of [125I]apamin from rat cerebral cortex small conductance calcium-activated potassium channel at 10^-5 M; assay type: tissue-based
Procedure, shortened: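 Radioligand binding screen run at a single test concentration of 10^-5 M. Each target used its stated receptor source (human recombinant CHO or HEK-293 cells, endogenous cell lines, or rat tissue membranes) with the listed radioligand.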

[8] = Neurotoxicity in ip dosed mouse after […] by rotarod test; assay type: toxicity, organism-based; conditions: in vivo
[9] = test system: Mus musculus; experiment: Analgesic activity in mouse assessed as reduction in AUC of formalin-induced licking time during acute phase at 13 mg/kg, ip relative to control; assay type: functional
Procedure, shortened: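 Formalin injected into a mouse hindlimb; total licking time taken as pain intensity. Compound given ip at 13 mg/kg as a suspension in 0.5% methylcellulose; vehicle-only animals served as controls.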

[10] = test system: Vibrio harveyi; experiment: Mutagenicity in Vibrio harveyi BB7 assessed as number of colonies after 48 hrs (reference value: 13 to 14 no_unit); assay type: ADME, organism-based; conditions: in vivo
Procedure, shortened: (§2)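 Vibrio harveyi mutagenicity test: test compound was added to exponentially growing cultures (A600 = 0.1, 30 °C) and grown to OD600 0.3–0.4. Then 5 × 10^6 cells were plated on BOSS agar with neomycin (final 100 µg/mL) and incubated 48 h at 30 °C. Neomycin-resistant colonies were counted. Triplicate; controls were water, DMSO and NQNO 40 ng/mL.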

[11] = test system: Vibrio harveyi; experiment: Mutagenicity in Vibrio harveyi BB7X assessed as number of colonies after 48 hrs (reference value: 15 to 16 no_unit); assay type: ADME, organism-based; conditions: in vivo; procedure, shortened: as §2
[12] = test system: Vibrio harveyi; experiment: Antimutagenic activity against Vibrio harveyi BB7M assessed as inhibition of NQNO-induced mutagenicity after 48 hrs; assay type: functional
Procedure, shortened: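 V. harveyi cultures grown exponentially to A600 0.1 at 30 °C, exposed to test compound for 15 min, then to NQNO, and grown on to A600 0.3–0.4. 5 × 10⁶ cells plated on BOSS agar with neomycin (100, final). Neomycin-resistant colonies counted after 48 h at 30 °C. Result given as % inhibition of NQNO mutagenicity; three independent repeats.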

[13] = MRT in CD1 mouse plasma at 1 mg/kg, iv measured up to 240 mins by LC/ESI-MS/MS analysis; assay type: ADME, organism-based
[14] = test system: Mus musculus; experiment: AUMC (0 to infinity) in CD1 mouse plasma at 12.92 mg/kg, ig measured up to 240 mins by LC/ESI-MS/MS analysis; assay type: ADME, organism-based; conditions: in vivo, po, 4 h
[15] = test system: Mus musculus; experiment: Cmax in CD1 mouse plasma at 12.92 mg/kg, ip measured up to 240 mins by LC/ESI-MS/MS analysis; assay type: ADME, organism-based; design: dose 12.92 mg/kg, route intraperitoneal; conditions: in vivo, 4 h
[16] = AUC (0 to infinity) in CD1 mouse brain at 1 mg/kg, iv measured up to 240 mins by LC/ESI-MS/MS analysis; assay type: ADME, organism-based; design: dose 1 mg/kg, route intravenous, time infinity
[17] = Tmax in CD1 mouse brain at 1 mg/kg, iv measured up to 240 mins by LC/ESI-MS/MS analysis; assay type: ADME, organism-based
[18] = AUC (0 to infinity) in CD1 mouse brain at 12.92 mg/kg, ip measured up to 240 mins by LC/ESI-MS/MS analysis; assay type: ADME, organism-based; design: dose 12.92 mg/kg, route intraperitoneal, time infinity
[19] = target: hERG (KCNH2) (Homo sapiens, UniProt Q12809); experiment: Displacement of [3H]astemizole from human recombinant ERG expressed in HEK293 cells at 10^-4 M; assay type: cell-based; conditions: HEK293 cells that express human recombinant ERG, probe [3H]astemizole
hERG (KCNH2), sequence (Q12809 whole entry): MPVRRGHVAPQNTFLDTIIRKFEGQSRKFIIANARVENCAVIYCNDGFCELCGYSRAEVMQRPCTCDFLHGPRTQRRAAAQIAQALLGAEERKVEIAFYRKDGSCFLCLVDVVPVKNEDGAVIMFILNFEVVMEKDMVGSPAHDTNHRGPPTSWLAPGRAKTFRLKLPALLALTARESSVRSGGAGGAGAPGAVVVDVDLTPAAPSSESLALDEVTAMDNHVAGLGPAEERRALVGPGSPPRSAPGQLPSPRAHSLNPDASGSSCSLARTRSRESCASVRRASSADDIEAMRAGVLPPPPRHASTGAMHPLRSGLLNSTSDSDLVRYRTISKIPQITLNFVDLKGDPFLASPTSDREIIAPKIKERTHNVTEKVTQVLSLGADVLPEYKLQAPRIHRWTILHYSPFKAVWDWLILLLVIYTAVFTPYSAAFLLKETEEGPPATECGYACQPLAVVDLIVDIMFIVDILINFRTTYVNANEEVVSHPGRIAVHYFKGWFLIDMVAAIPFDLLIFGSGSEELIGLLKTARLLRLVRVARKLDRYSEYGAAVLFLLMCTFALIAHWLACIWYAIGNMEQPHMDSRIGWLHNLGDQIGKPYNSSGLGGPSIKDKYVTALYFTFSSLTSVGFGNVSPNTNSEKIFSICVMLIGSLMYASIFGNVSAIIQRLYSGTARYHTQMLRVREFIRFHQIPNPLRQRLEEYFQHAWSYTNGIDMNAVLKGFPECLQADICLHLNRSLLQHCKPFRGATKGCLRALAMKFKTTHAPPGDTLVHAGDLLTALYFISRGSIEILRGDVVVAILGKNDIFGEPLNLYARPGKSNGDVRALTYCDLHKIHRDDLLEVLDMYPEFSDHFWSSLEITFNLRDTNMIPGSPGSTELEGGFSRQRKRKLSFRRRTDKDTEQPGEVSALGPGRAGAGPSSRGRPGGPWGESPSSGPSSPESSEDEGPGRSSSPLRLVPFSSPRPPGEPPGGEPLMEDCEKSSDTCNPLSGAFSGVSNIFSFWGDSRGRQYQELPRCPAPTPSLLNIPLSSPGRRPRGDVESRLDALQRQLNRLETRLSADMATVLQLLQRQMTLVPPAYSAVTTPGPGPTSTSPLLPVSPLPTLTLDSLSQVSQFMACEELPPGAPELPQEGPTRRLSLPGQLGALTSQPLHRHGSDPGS

[20] = in vitro; conditions: mouse, liver microsomes
[21] = in vitro; conditions: mouse, liver microsomes; remark: listed apart in the source
[22] = test system: Rattus norvegicus; experiment: Anticonvulsant activity in pilocarpine-induced status epilepticus Sprague-Dawley rat model at 100 mg/kg, ip after 1 hr during post stage 3 seizure; assay type: functional, organism-based
Procedure, shortened: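 Rats given pilocarpine 50 mg/kg ip and observed to first convulsive seizure (Racine stage 3–5, time zero); test drug then given ip in 0.5% methylcellulose. Efficacy = halting further stage 3–5 convulsive seizures; scored protected/tested, time after first stage 3 seizure.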

Cc1cccc(C)c1OCCOCCN[C@@H](C)CO
Activity [1]: inactive | Activity [2]: Active | Activity [3]: inactive | Activity [4]: Active | Activity [5]: inactive | Activity [6]: inactive | inhibition [7]: -0.9%

Cc1cccc(C)c1OCCOCCN[C@H](C)CO.Cl
TD50 at […] [8]: 33.3 mg/kg | inhibition in vivo at 13 mg/kg [9]: 54.9% | Activity [10]: 20 | Activity [11]: 25 | inhibition (INH) [12]: 69% | MRT [13]: 55.6 min | AUMC [14]: 266 ng·h²/mL | Cmax [15]: 1.19 µg/mL | AUC(0-inf) [16]: 5.15 µg·h/mL | Tmax [17]: 5 min | AUC(0-inf) [18]: 2.16 µg·h/mL | inhibition at 100 µM [19]: 3.6% | half-life at 20 µM [20]: 37 min | microsomal CLint at 20 µM [21]: 47 µL/min/mg

Cc1cccc(C)c1OCCOCCN[C@H](C)CO
Activity [22]: inactive
